Results reported in ChEMBL document CHEMBL4251706, “Elimination of HIV-1 Latently Infected Cells by Gnidimacrin and a Selective HDAC Inhibitor” (ACS Med Chem Lett, 2018).
Active and inactive are the calls of the source. The rule behind the calls is not given here.

Key:
[1] = system: Human immunodeficiency virus 1; assay: Reactivation of latent HIV1 infected in human U1 cells assessed as increase in p24 production after 48 hrs by ELISA; assay type: functional, organism-based; details: Human immunodeficiency virus 1, U1, 48 h; read-out: EC50
[2] = system: Human immunodeficiency virus 1; assay: Reactivation of latent HIV1 infected in human U1 cells assessed as increase in p24 production after 48 hrs by ELISA relative to vorinostat; assay type: functional
Outline: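 U1 cells at 2x10^5 cells/ml incubated with a range of concentrations at 37 °C for 48 h. Supernatant p24 measured by HIV p24 ELISA. EC50 ± SD derived from 3 independent experiments.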

[3] = Cytotoxicity against human U937 cells assessed as reduction in cell viability after 48 hrs by CellTiter-Glo luminescent cell viability assay; assay type: cell-based, U-937
Outline: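 U937 cells (HIV-1-negative parental line of U1) at 2x10^5 cells/ml exposed to a range of concentrations for 48 h at 37 °C. Viability read by CellTiter-Glo luminescence. CC50 ± SD derived from 3 independent experiments.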

[4] = Selectivity index, ratio of CC50 for human U937 cells to EC50 for reactivation of latent HIV1 infected in human U1 cells; details: U937 cells (CC50) and latent HIV-1 infected U1 cells (EC50)
[5] = system: Human immunodeficiency virus 1; assay: Synergistic reactivation of latent HIV1 infected in human U1 cells assessed as increase in p24 production after 48 hrs in presence of HDAC inhibitor TPB by ELISA; assay type: functional, organism-based; details: Human immunodeficiency virus 1, U1, 48 h
[6] = system: Human immunodeficiency virus 1; assay: Synergistic reactivation of latent HIV1 infected in human J-Lat A2 cells assessed as increase in GFP positive cells after 72 hrs in presence of HDAC inhibitor TPB by flow cytometric analysis relative to control; assay type: functional
Outline: (§1)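 J-Lat (A2) cells express GFP on latent HIV-1 activation; 1x10^6 cells/well incubated with LRA(s), alone or in pairs (HDAC inhibitor TPB 0.3 µM or TPyB 1.0 µM), at 37 °C for 72 h; GFP+ cell frequency by flow cytometry; two independent experiments, one-tailed t-test.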

[7] = system: Human immunodeficiency virus 1; assay: Reactivation of latent HIV1 infected in human J-Lat A2 cells assessed as increase in GFP positive cells at 80 pM after 72 hrs by flow cytometric analysis relative to control; assay type: functional; outline: as §1
[8] = Cytotoxicity against human J-Lat (A2) cells assessed as effect on cell viability at 80 pM after 72 hrs by flow cytometric analysis; assay type: cell-based
Outline: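 J-Lat (A2) cells, 1x10^6 cells/well, exposed to LRA(s) at 37 °C for 72 h; percent viable cells read by flow cytometry, two independent experiments.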

[9] = system: Human immunodeficiency virus 1; assay: Synergistic reactivation of latent HIV1 infected in human PBMC assessed as reduction in HIV1 DNA at 20 pM after 6 days in presence of HDAC inhibitor TPB by SYBR green dye based RT-PCR analysis relative to control; assay type: functional
[10] = system: Human immunodeficiency virus 1; assay: Synergistic reactivation of latent HIV1 infected in human PBMC assessed as reduction in frequency of HIV1 latently infected CD4+ cells at 20 pM preincubated for 6 days followed by PHA-stimulation measured after 48 hrs in presence of HDAC inhibitor TPB by ELISA; assay type: functional
[11] = system: Human immunodeficiency virus 1; assay: Reactivation of latent HIV1 infected in human U1 cells/uninfected U937 cell mixture assessed as increase in p24 production at 26 pM supplemented with fresh medium containing compound every 3 days for 18 days measured at day 9 post dose by ELISA; assay type: functional, organism-based
Outline: (§2)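 U1 and U937 cells mixed 1:4 (1x10^5 cells/ml) with LRA(s) (GM 26 pM, TPyB 0.57 µM) or DMSO, plus T20 1 µg/ml, for 18 days. p24 in supernatant read by ELISA every 3 days, after which medium with compound was renewed and cells reset to 1x10^5/ml. At day 18, part of the cells got GM 129 pM for 72 h and were read on day 21.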

[12] = system: Human immunodeficiency virus 1; assay: Synergistic reactivation of latent HIV1 infected in human U1 cells/uninfected U937 cell mixture assessed as increase in p24 production at 26 pM supplemented with fresh medium containing compound every 3 days for 18 days measured at day 6 post dose in presence of HDAC inhibitor TPyB by ELISA; assay type: functional, organism-based; outline: as §2
[13] = system: Human immunodeficiency virus 1; assay: Reactivation of latent HIV1 infected in human U1 cells/uninfected U937 cell mixture assessed as p24 level at 26 pM supplemented with fresh medium containing compound every 3 days for 18 days measured at day 18 post dose by ELISA; assay type: functional; outline: as §2
[14] = system: Human immunodeficiency virus 1; assay: Synergistic reactivation of latent HIV1 infected in human U1 cells/uninfected U937 cell mixture assessed as p24 level at 26 pM supplemented with fresh medium containing compound every 3 days for 18 days measured at day 6 post dose in presence of HDAC inhibitor TPyB by ELISA; assay type: functional; outline: as §2
[15] = system: Human immunodeficiency virus 1; assay: Reactivation of latent HIV1 infected in human U1 cells/uninfected U937 cell mixture assessed as increase in p24 production at 26 pM supplemented with fresh medium containing compound every 3 days for 18 days and subsequent dosing at 129 pM at day 18 post dose measured on day 21 by ELISA; assay type: functional, organism-based; outline: as §2
[16] = system: Human immunodeficiency virus 1; assay: Synergistic reactivation of latent HIV1 infected in human U1 cells/uninfected U937 cell mixture assessed as increase in p24 production at 26 pM supplemented with fresh medium containing compound every 3 days for 18 days and subsequent dosing at 129 pM at day 18 post dose measured on day 21 in presence of HDAC inhibitor TPyB by ELISA; assay type: functional, organism-based; outline: as §2
[17] = system: Human immunodeficiency virus 1; assay: Synergistic reactivation of latent HIV1 infected in human U1 cells/uninfected U937 cell mixture assessed as reduction in proviral DNA level at 26 pM supplemented with fresh medium containing compound every 3 days for 18 days measured post last dose in presence of HDAC inhibitor TPyB by PCR analysis relative to control; assay type: functional
Outline: (§3)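 Cells from the 18-day U1/U937 (1:4) co-culture with LRA(s) or DMSO plus T20 were tested for proviral DNA by PCR of HIV-1 pol (200 bp, 30 cycles), with B2M (779 bp, 25 cycles) as internal control. Products run on 2% agarose and quantified by densitometry; values are ratios of treated to DMSO.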

[18] = system: Human immunodeficiency virus 1; assay: Reactivation of latent HIV1 infected in human U1 cells/uninfected U937 cell mixture assessed as reduction in proviral DNA level at 26 pM supplemented with fresh medium containing compound every 3 days for 18 days measured post last dose by PCR analysis; assay type: functional, organism-based; outline: as §3
PBMC [19] = assay: Induction of IFNgamma1 production in human PBMC at 2000 pM after 2 days by ELISA (reference value: 29 pg/ml); assay type: cell-based; details: 48 h, 0.002 µM
PBMC [20] = assay: Induction of IFNgamma1 production in human PBMC at 20 pM after 2 days by ELISA (reference value: 29 pg/ml); assay type: cell-based; details: 48 h
PBMC [21] = assay: Induction of IFNgamma1 production in human PBMC at 2000 pM after 2 days in presence of 3 uM HDAC inhibitor TPB by ELISA (reference value: 26 pg/ml); assay type: cell-based; details: 48 h, 0.002 µM
PBMC [22] = assay: Induction of IFNgamma1 production in human PBMC at 20 pM after 2 days in presence of 3 uM HDAC inhibitor TPB by ELISA (reference value: 26 pg/ml); assay type: cell-based; details: 48 h
PBMC [23] = assay: Induction of IFNgamma1 production in human PBMC at 2000 pM after 2 days in presence of 1 uM HDAC inhibitor TPB by ELISA (reference value: 27 pg/ml); assay type: cell-based; details: 48 h, 0.002 µM
PBMC [24] = assay: Induction of IFNgamma1 production in human PBMC at 20 pM after 2 days in presence of 1 uM HDAC inhibitor TPB by ELISA (reference value: 27 pg/ml); assay type: cell-based; details: 48 h
PBMC [25] = assay: Induction of IFNgamma1 production in human PBMC at 2000 pM after 2 days in presence of 0.3 uM HDAC inhibitor SAHA by ELISA (reference value: 25 pg/ml); assay type: cell-based; details: 48 h, 0.002 µM
PBMC [26] = assay: Induction of IFNgamma1 production in human PBMC at 20 pM after 2 days in presence of 0.3 uM HDAC inhibitor SAHA by ELISA (reference value: 25 pg/ml); assay type: cell-based; details: 48 h
PBMC [27] = assay: Induction of T-cell activation in human PBMC assessed as increase in CD69 expression at 3 nM measured after 1 day in presence of HDAC inhibitor TPyB by flow cytometric method; assay type: cell-based; details: 24 h, 0.003 µM
PBMC [28] = assay: Induction of T-cell activation in human PBMC assessed as increase in CD69 expression at 3 nM measured after 1 day in presence of HDAC inhibitor vorinostat by flow cytometric method; assay type: cell-based; details: 24 h, 0.003 µM
[29] = system: Human immunodeficiency virus 1; assay: Ratio of EC50 for reactivation of latent HIV1 infected in human U1 cells to EC50 for synergistic reactivation of latent HIV1 infected in human U1 cells in presence of HDAC inhibitor TPB; assay type: functional
[30] = system: Human immunodeficiency virus 1; assay: Synergistic reactivation of latent HIV1 infected in human U1 cells assessed as increase in p24 production after 48 hrs in presenc of HDAC inhibitor TPB by ELISA relative to vorinostat; assay type: functional
[31] = Cytotoxicity against human Jurkat cells assessed as reduction in cell viability after 72 hrs by CellTiter-Glo luminescent cell viability assay; assay type: cell-based

## C=C(C)[C@@]12C[C@@H](COC(=O)c3ccccc3)[C@@]34OC5(O[C@@H]1[C@@H]3[C@@H]1O[C@]1(CO)[C@@H](O)[C@@]1(O)[C@H]4[C@H]([C@H](C)[C@@H]1OC(=O)c1ccccc1)[C@H](C)CCCCCC[C@H]5O)O2 [GNIDIMACRIN]
[1]
  EC50: 0.018 nM
[2]
  fold change (FC): 12.3
[3]
  CC50 at 48 h: 4200 to 4800 nM
[4]
  selectivity ratio: 260000 to 750000
[5]
  EC50: 0.0056 nM
[6]
  Activity: 21%
[7]
  Activity: >5%
[8]
  Activity: Non-Toxic
[9]
  fold change (FC): 1.8
[10]
  fold change (FC): >3
[11]
  Activity: Active
[12]
  Activity: Active
[13]
  Activity: 49 pg/mL
[14]
  Activity: 12 pg/mL
[15]
  Activity: inactive
[16]
  Activity: inactive
[17]
  fold change (FC): 10
[18]
  Activity: Active
PBMC [19]
  Activity: 164 pg/mL
PBMC [20]
  Activity: 35 pg/mL
PBMC [21]
  Activity: 42 pg/mL
PBMC [22]
  Activity: 32 pg/mL
PBMC [23]
  Activity: 47 pg/mL
PBMC [24]
  Activity: 34 pg/mL
PBMC [25]
  Activity: 39 pg/mL
PBMC [26]
  Activity: 30 pg/mL
PBMC [27]
  Activity: Toxic
PBMC [28]
  Activity: Toxic
[29]
  Ratio EC50: >3
[30]
  fold change (FC): 13.8
[31]
  CC50 at 72 h: 5300 nM
